Reference: ChEMBL document CHEMBL1811876 (J Med Chem, 2011)
Active and inactive are the calls of the source. No cut-off for these calls is given here.

Legend:
[1] = tested on: KB; test: Anticancer activity against human KB cells after 72 hrs by sulforhodamine B assay; type: functional
[2] = tested on: A549; test: Anticancer activity against human A549 cells after 72 hrs by sulforhodamine B assay; type: functional; details: A549, 72 h
[3] = tested on: DU-145; test: Anticancer activity against human DU145 cells after 72 hrs by sulforhodamine B assay; type: functional; details: DU-145, 72 h
[4] = tested on: HCT-8; test: Anticancer activity against human HCT8 cells after 72 hrs by sulforhodamine B assay; type: functional; details: HCT-8, 72 h
[5] = (§1) Upregulation of Cdt1 expression in human CL1-5 cells at 0.01 ug/mL by RT-PCR analysis after 24 to 48 hrs by Western blot; type: functional, cell-based
Outline: (§2)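 CL1-5 cells were exposed to the test agent for 24 and 48 h. Cdt1 and CDC6 protein levels were then assessed by Western blot.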

[6] = Upregulation of CDC6 expression in human CL1-5 cells at 0.01 ug/mL by RT-PCR analysis after 24 to 48 hrs; type: functional, cell-based
[7] = as §1; type: functional, cell-based; outline: as §2; remark: listed apart in the source
[8] = Upregulation of Cdt1 expression in human CL1-5 cells at 0.01 ug/mL by RT-PCR analysis after 24 to 48 hrs; type: functional, cell-based
[9] = Upregulation of CDC6 expression in human CL1-5 cells by cDNA microarray; type: functional, cell-based; details: TDE = time-dependent effect
[10] = Upregulation of CDT1 expression in human CL1-5 cells by cDNA microarray; type: functional, cell-based
[11] = Anticancer activity against human KBVIN cells after 72 hrs by sulforhodamine B assay; type: functional

Structure (SMILES)	GI50 [1] [µM]	GI50 [2] [µM]	GI50 [3] [µM]	GI50 [4] [µM]	Activity [5]	Activity [6]	Activity [7]	Activity [8]	Activity [9]	Activity [10]	GI50 [11] [µM]
COc1ccc2c3c(c4cc(OC)c(OC)cc4c2c1)C[C@H]1CCOCN1C3	1.66	1.79	1.82	1.45							
COc1ccc2c3c(c4cc(OC)c(OC)cc4c2c1)C[C@H]1CN(CCO)CCN1C3	8.62	14.1	12.6	7.41							
COc1ccc2c3c(c4cc(OC)c(OC)cc4c2c1)C[C@H]1CCCCCN1C3	0.102				inactive	inactive	inactive	inactive			
COc1ccc2c3c(c4cc(OC)c(OC)cc4c2c1)C[C@@H]1CN(CC(C)C)CCN1C3	11.2	12.9	12.2								9.96
COc1ccc2c3c(c4cc(OC)c(OC)cc4c2c1)C[C@H]1CNCCN1C3	1.79	1.73	2.08	1.62							
COC(=O)CN1CCN2Cc3c(c4cc(OC)c(OC)cc4c4cc(OC)ccc34)C[C@H]2C1	14.7	14.7	> 20	14							
COc1ccc2c3c(c4cc(OC)c(OC)cc4c2c1)C[C@@H]1CCOCN1C3	1.1	1.37	1.29	1.26							
COc1ccc2c3c(c4cc(OC)c(OC)cc4c2c1)C[C@@H]1COCCN1C3	6.68	14	7.05	3.45							
COc1ccc2c3c(c4cc(OC)c(OC)cc4c2c1)C[C@H]1CN(CC(C)C)CN1C3	4.4	2	6.6	1.82							
CCN1CCN2Cc3c(c4cc(OC)c(OC)cc4c4cc(OC)ccc34)C[C@H]2C1	8.24	7.13	10.5	9.45							
COC(=O)N1CCN2Cc3c(c4cc(OC)c(OC)cc4c4cc(OC)ccc34)C[C@H]2C1	11.3	10.9	12.2	12.1							
COc1ccc2c3c(c4cc(OC)c(OC)cc4c2c1)C[C@H]1CCCCN1C3 [CRYPTOPLEURINE]	0.00151	0.00138	0.00159	0.00109							
COc1ccc2c3c(c4cc(OC)c(OC)cc4c2c1)C[C@@H]1CCN(CCO)CN1C3	2.22	2.48	1.46								> 20
COc1ccc2c3c(c4cc(OC)c(OC)cc4c2c1)C[C@H]1CCN(CC(C)C)CN1C3	5.06	1.52	2.3	1.36							
COc1ccc2c3c(c4cc(OC)c(OC)cc4c2c1)C[C@H]1CN(P(=O)(OC)OC)CCN1C3	8.09	12.2	14.7								10.4
COc1ccc2c3c(c4cc(OC)c(OC)cc4c2c1)C[C@@H]1CCN(CC(C)C)CN1C3	1.45	5.11	1.66								7.32
COc1ccc2c3c(c4cc(OC)c(OC)cc4c2c1)C[C@H]1CN(Cc2ccccc2)CN1C3	5.7	5.3	4.95	3.63							
COc1ccc2c3c(c4cc(OC)c(OC)cc4c2c1)C[C@@H]1CCN(N(C)C)CN1C3	2.84	5.2	3								5.3
COc1ccc2c3c(c4cc(OC)c(OC)cc4c2c1)C[C@H]1CCN(c2ccccc2)CN1C3	> 20	> 20	> 20	> 20							
COc1ccc2c3c(c4cc(OC)c(OC)cc4c2c1)C[C@@H]1CN(C(=O)N(C)C)CCN1C3	12.3	14.1	13.1								11.4
COc1ccc2c3c(c4cc(OC)c(OC)cc4c2c1)C[C@H]1CN(S(C)(=O)=O)CCN1C3	17.5	14.5	17	17.8							

More lines, main results first:

GI50 [1] [µM]	GI50 [2] [µM]	GI50 [3] [µM]	GI50 [4] [µM]	Structure (SMILES)	Activity [5]	Activity [6]	Activity [7]	Activity [8]	Activity [9]	Activity [10]	GI50 [11] [µM]
0.79	0.66	1	0.66	COc1ccc2c3c(c4cc(OC)c(OC)cc4c2c1)C[C@@H]1CN(C)CN1C3							
6.57	0.79	2.94	0.25	COc1ccc2c3c(c4cc(OC)c(OC)cc4c2c1)C[C@H]1CN(CC2CC2)CCN1C3							
11.5	4.3	14.3	5.73	COc1ccc2c3c(c4cc(OC)c(OC)cc4c2c1)C[C@H]1CCN(C2CC2)CN1C3							
0.036	0.022	0.025		COc1ccc2c3c(c4cc(OC)c(OC)cc4c2c1)C[C@H]1CCCN1C3 [(-)-ANTOFINE]	Active	Active	Active	Active	tde	Dose-dependent effect	
3.08	1.78	2.97	2.37	COc1ccc2c3c(c4cc(OC)c(OC)cc4c2c1)C[C@H]1CCN(N(C)C)CN1C3							
> 20	> 20	> 20		COc1ccc2c3c(c4cc(OC)c(OC)cc4c2c1)C[C@@H]1CN(CC2CC2)CCN1C3							13.4
2.1	1.12	1.2		COc1ccc2c3c(c4cc(OC)c(OC)cc4c2c1)C[C@@H]1CCN(CC2CC2)CN1C3							5.68
> 20	> 20	> 20	> 20	COc1ccc2c3c(c4cc(OC)c(OC)cc4c2c1)C[C@H]1CCN(Cc2ccccc2)CN1C3							
> 20	> 20	> 20	> 20	COc1ccc2c3c(c4cc(OC)c(OC)cc4c2c1)C[C@H]1CN(c2ccccc2)CN1C3							
5.3	9.73	7.13	6.45	COc1ccc2c3c(c4cc(OC)c(OC)cc4c2c1)C[C@H]1CN(C)CCN1C3							
0.068				COc1ccc2c3c(c4cc(OC)c(OC)cc4c2c1)CC1CCOCCN1C3 (single isomer, unassigned)							
16.9	> 20	> 20		COc1ccc2c3c(c4cc(OC)c(OC)cc4c2c1)C[C@H]1CN(Cc2ccccc2)CCN1C3							15.2
15.5	11.7	11.9	13.8	COc1ccc2c3c(c4cc(OC)c(OC)cc4c2c1)C[C@H]1CN(C(C)=O)CCN1C3							
2.71	1.8	3.7	1.85	COc1ccc2c3c(c4cc(OC)c(OC)cc4c2c1)C[C@H]1CN(C2CC2)CN1C3							
> 20	> 20	17.9	13	COc1ccc2c3c(c4cc(OC)c(OC)cc4c2c1)C[C@H]1CN(C2CC2)CCN1C3							
7.83	4.41	6.36	10.8	COc1ccc2c3c(c4cc(OC)c(OC)cc4c2c1)C[C@H]1CN(CCO)CN1C3							
2.38	4.15	6.01		COc1ccc2c3c(c4cc(OC)c(OC)cc4c2c1)C[C@@H]1CN(N(C)C)CN1C3							11
12.1	16.4	11.9		COc1ccc2c3c(c4cc(OC)c(OC)cc4c2c1)C[C@@H]1CN(C(=O)c2ccccc2)CCN1C3							7.64
6.64	3.94	7.38	2.71	CCCN1C[C@@H]2Cc3c(c4ccc(OC)cc4c4cc(OC)c(OC)cc34)CN2C1							
10	6.62	10.2	7.47	COc1ccc2c3c(c4cc(OC)c(OC)cc4c2c1)C[C@H]1CN(CCc2ccccc2)CN1C3							
> 20	15	15.7	18.1	COc1ccc2c3c(c4cc(OC)c(OC)cc4c2c1)C[C@H]1CN(C(=O)c2ccccc2)CCN1C3							
1.59	5.68	1.99	10.7	COc1ccc2c3c(c4cc(OC)c(OC)cc4c2c1)C[C@H]1CCN(CCO)CN1C3							
3.41	2.68	4.62		COc1ccc2c3c(c4cc(OC)c(OC)cc4c2c1)C[C@@H]1CN(Cc2ccccc2)CN1C3							1.87
1.72	0.66	2.03	1	COc1ccc2c3c(c4cc(OC)c(OC)cc4c2c1)C[C@H]1CN(C)CN1C3							
2.31	1.67	2.26	2.01	COc1ccc2c3c(c4cc(OC)c(OC)cc4c2c1)C[C@H]1CN(N(C)C)CN1C3							
